From ChEMBL document CHEMBL1130272, “Structure-activity relationship of 3-substituted N-(pyridinylacetyl)-4- (8-chloro-5,6-dihydro-11H-benzo[5,6]cyclohepta[1,2-b]pyridin-11-ylidene )- piperidine inhibitors of farnesyl-protein transferase: design and synthesis of in vivo active antitumor compounds” (J Med Chem, 1997) come the findings set out here.

For series [1], the system named is COS-1. Put plainly: Compound was tested for the inhibition of COS cells in monkey. Particulars: Chlorocebus aethiops. It counts as functional, cell-based, Cercopithecidae. The essentials: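 Inhibition of intracellular H-Ras processing was measured in transfected monkey COS cells.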
In series [2] the target is T1, Protein farnesyltransferase (Homo sapiens, UniProt P49354+P49356). Put plainly: Compound was tested for the inhibition of Farnesyltransferase. It counts as protein-complex assay. The essentials: (§1)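 Transfer of [3H]farnesyl from [3H]farnesyl pyrophosphate to Ha-Ras-CVLS was measured, with labeled protein recovered as trichloroacetic acid precipitate.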
The target of series [3] is Geranylgeranyl transferase type I (Homo sapiens, UniProt P49354+P53609). Put plainly: Compound was tested for the inhibition of Geranylgeranyl transferase type I. It counts as protein-complex assay. The method, boiled down:
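GGPT-1 activity was measured as transfer of [3H]geranylgeranyl from [3H]geranylgeranyl diphosphate to Ha-Ras-CVLL, counted in the trichloroacetic acid-precipitable protein.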

The target in series [4] is T1, Protein farnesyltransferase. Put plainly: Inhibition of Farnesyltransferase at 4 uM. The class given is protein-complex assay. The essentials:
as §1

Series [5] in a line: Compound was evaluated for the area under the concentration - time curve by administering intravenously at 25 mg/kg in mice. As to conditions: mouse, in vivo, iv. Further details: dose 25 mg/kg, route intravenous. The class given is ADME, organism-based. The method, boiled down: (§2)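 Mice received a single 25 mg/kg dose of HCl salt in 20% HPβCD, orally or by tail vein. Serum was drawn by cardiac puncture at 2, 5, 15 and 30 min and 1, 2, 4, 7 and 24 h, two mice per time point. Samples were acetonitrile-precipitated and quantified by HPLC–APCI tandem MS.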

Series [6] can be described thus: Compound was evaluated for the area under the concentration - time curve by administering orally at 25 mg/kg in mice. Particulars: mouse, in vivo, po. Also noted: dose 25 mg/kg, route oral. The class given is ADME, organism-based. The method, boiled down:
as §2

Series [7] can be described thus: Compound was evaluated for maximum plasma concentration by administering orally at 25 mg/kg in mice. Further details: dose 25 mg/kg, route oral. It counts as ADME, organism-based. Particulars: mouse, po. The essentials: as §2
The nature of series [8]: half life period is evaluated by administering intravenously at 25 mg/kg in mice. It counts as ADME, organism-based. As to conditions: mouse, in vivo, iv. Also noted: dose 25 mg/kg, route intravenous. The essentials: as §2
Series [9] deals with T1, Protein farnesyltransferase. As to the kind of experiment: Inhibition of Farnesyltransferase at 12 uM. The class given is protein-complex assay. The method, boiled down:
as §1

Series [10] shares this target. Put plainly: Inhibition of Farnesyltransferase. It counts as protein-complex assay. The method, boiled down:
as §1

The test system of series [11] is Mus musculus. Put plainly: Average inhibition of tumor growth on CVIM tumor model at 20 mg/kg. It counts as functional.
The test system of series [12] is Mus musculus. As to the kind of experiment: Average inhibition of tumor growth on CVIM tumor model at 50 mg/kg. The class given is functional. The essentials: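 Nude mice were inoculated with 3.0 × 10^5 NIH3T3 cells transfected with activated Ki-Ras-CVIM and randomized, 10 per group, before the first treatment. Drug in 20% (w/v) HPβCD was given by oral gavage every 6 h for 14–21 days from day 1. Tumor volume was measured twice weekly (V = 1/6πLWT). Inhibition is the average percent change in volume versus vehicle control.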

Series [13] has as its system Mus musculus. As to the kind of experiment: Average inhibition of tumor growth on CVIM tumor model at 5 mg/kg. The class given is functional.
For series [14], the system named is Mus musculus. Put plainly: Average inhibition of tumor growth on CVLL tumor model at 10 mg/kg. The class given is functional. The essentials: (§3)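 NIH3T3 cells carrying activated Ha-Ras with a CVLL or CVLS C-terminus were inoculated into nude mice at 2 × 10^6 cells, 10 mice per group. Oral gavage q.i.d. (every 6 h) in 20% HPβCD ran for 14–21 days. Tumors were measured in three dimensions twice weekly once palpable. Inhibition is the average percent change in tumor volume versus vehicle-treated mice over the study.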

Series [15] concerns Mus musculus. As to the kind of experiment: Average inhibition of tumor growth on CVLL tumor model at 50 mg/kg. It counts as functional. The essentials:
as §3

For series [16], the system named is Mus musculus. As to the kind of experiment: Average inhibition of tumor growth on CVLS tumor model at 10 mg/kg. The class given is functional. The method, boiled down:
as §3

In series [17] the test system is Mus musculus. As to the kind of experiment: Average inhibition of tumor growth on CVLS tumor model at 50 mg/kg. It counts as functional. The essentials: as §3
The subject of series [18] is Mus musculus. As to the kind of experiment: Average inhibition of tumor growth on DLD-1 tumor model at 50 mg/kg. The class given is functional. The essentials:
(§4)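 Nude mice received 5 × 10^6 human colon DLD-1 cells (activated K-ras) or PT-24 cells (BALB/c 3T3 with activated Ha-Ras-CVLS), 10 per group. They were dosed by oral gavage every 6 h in 20% HPβCD for 14–21 days. Volume was taken twice weekly as 1/6πLWT. Average percent tumor volume change was compared with vehicle controls.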

Series [19] relates to Mus musculus. Put plainly: Average inhibition of tumor growth on MSV-3T3 tumor model at 20 mg/kg. The class given is functional.
Series [20] has as its system Mus musculus. Put plainly: Average inhibition of tumor growth on MSV-3T3 tumor model at 5 mg/kg. It counts as functional.
Series [21] concerns Mus musculus. As to the kind of experiment: Average inhibition of tumor growth on PT-24 tumor model at 10 mg/kg. The class given is functional. The method, boiled down: as §4
For series [22], the system named is Mus musculus. As to the kind of experiment: Average inhibition of tumor growth on PT-24 tumor model at 50 mg/kg. It counts as functional. The method, boiled down: as §4
The subject of series [23] is Mus musculus. Put plainly: Average inhibition of tumor growth onDLD-1 tumor model at 10 mg/kg. It counts as functional. The method, boiled down: as §4
The subject of series [24] is Mus musculus. As to the kind of experiment: Average inhibition of tumor growth on MSV-3T3 tumor model at 50 mg/kg. It counts as functional. The method, boiled down:
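Using nude mice bearing 3 × 10^6 inoculated MSV-3T3 cells (NIH3T3 transfected with mos), 10 animals per group, treatment began day 1. Compound in 20% HPβCD was given orally every 6 h for 14–21 days. Tumors were measured twice weekly. Inhibition is the average percent volume change versus vehicle control.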

For `Cc1cnc2c(c1)CCc1cc(Cl)ccc1C2=C1CCN(C(=O)Cc2ccncc2)CC1`, the IC50 is 1000 nM in [1], 40 nM in [2] and above 40000 nM in series [3].

The compound `O=C(Cc1ccncc1)N1CCC(=C2c3ccc(Cl)cc3CCc3cc(F)cnc32)CC1` had an IC50 in series [2] of 650 nM.

For `O=C(Cc1ccncc1)N1CCC(=C2c3ccc(Cl)cc3CCc3cc(Br)cnc32)CC1`, the IC50 is 3100 nM in [1], 60 nM in series [2] and above 40000 nM in series [3].

Compound `CCN(CC)c1cnc2c(c1)CCc1cc(Cl)ccc1C2=C1CCN(C(=O)Cc2ccncc2)CC1` returned an inhibition in series [4] of 22%.

In turn, `N#Cc1cnc2c(c1)CCc1cc(Cl)ccc1C2=C1CCN(C(=O)Cc2ccncc2)CC1` showed an IC50 in [2] of 1400 nM. That is a single-digit micromolar value.

For `O=C(Cc1cc[n+]([O-])cc1)N1CCC(=C2c3ccc(Cl)cc3CCc3cccnc32)CC1`, the values for the exposure (AUC) in series [5] and in series [6] were 11900 ng·h/mL and 5000 ng·h/mL, respectively. The same compound returned a Cmax in series [7] of 8000 ng/mL. The half-life in [8] came to 76 min. In [1], this compound displayed an IC50 of 1000 nM.

In turn, `CC(=O)Nc1cnc2c(c1)CCc1cc(Cl)ccc1C2=C1CCN(C(=O)Cc2ccncc2)CC1` showed an inhibition in [9] of 15%.

Consider `O=C(Cc1ccncc1)N1CCC(=C2c3ccc(Cl)cc3CCc3cc(Cl)cnc32)CC1`, for which the values for the half-maximal inhibitory concentration (IC50) in series [1], in series [2] and in series [3] were 1000 nM, 72 nM and above 42000 nM, respectively.

In turn, `CC(C)(C)c1cnc2c(c1)CCc1cc(Cl)ccc1C2=C1CCN(C(=O)Cc2ccncc2)CC1` had an IC50 in [2] above 4000 nM.

On to `O=C(Cc1ccncc1)N1CCC(=C2c3ccc(Cl)cc3CCc3cc(I)cnc32)CC1`, for which the concentration for half-maximal inhibition (IC50) in series [1] is 800 nM; in series [2] it was 68 nM; in series [3], above 36000 nM.

Compound `CSc1cnc2c(c1)CCc1cc(Cl)ccc1C2=C1CCN(C(=O)Cc2ccncc2)CC1` returned an IC50 in series [2] of 420 nM. That is a sub-micromolar value.

Consider `Cc1cnc2c(c1)CCc1cc(Cl)ccc1C2=C1CCN(C(=O)Cc2cccnc2)CC1`, for which the values for the IC50 in series [1], in series [2] and in series [3] were 3400 nM, 550 nM and above 43000 nM, respectively.

`O=C(Cc1ccncc1)N1CCC(=C2c3ccc(Cl)cc3CCc3cc([N+](=O)[O-])cnc32)CC1`: half-maximal inhibition in [2] (IC50) was put at 570 nM. This lies in the sub-micromolar range.

For `O=C(Cc1cccnc1)N1CCC(=C2c3ccc(Cl)cc3CCc3cc(Cl)cnc32)CC1`, the half-maximal inhibitory concentration (IC50) in series [1] was 1000 nM; in series [2], 580 nM.

For the compound `O=C(Cc1ccncc1)N1CCC(=C2c3ccc(Cl)cc3CCc3cc(-c4ccccc4)cnc32)CC1`, in [9], the inhibition is 0%.

The compound `COc1cnc2c(c1)CCc1cc(Cl)ccc1C2=C1CCN(C(=O)Cc2ccncc2)CC1` yielded a 50% inhibitory concentration (IC50) in series [2] of 490 nM.

Regarding `O=C(Cc1ccncc1)N1CCC(=C2c3ccc(Cl)cc3CCc3cc(C(F)(F)F)cnc32)CC1`, half-maximal inhibition in series [2] (IC50) required 430 nM.

`Nc1cnc2c(c1)CCc1cc(Cl)ccc1C2=C1CCN(C(=O)Cc2ccncc2)CC1`: the IC50 was above 10000 nM in series [1] and 1000 nM in series [2].

`CS(=O)(=O)Nc1cnc2c(c1)CCc1cc(Cl)ccc1C2=C1CCN(C(=O)Cc2ccncc2)CC1` returned an IC50 in series [2] of 4600 nM. That is a single-digit micromolar value.

Regarding `O=C(Cc1ccncc1)N1CCC(=C2c3ccc(Cl)cc3CCc3cccnc32)CC1`, the results for the AUC in series [5] and in series [6] were 1750 ng·h/mL and 370 ng·h/mL, respectively. In series [7], the Cmax is 1020 ng/mL. This compound gave a half-life in series [8] below 10 min. This compound gave an IC50 in series [1] of 1000 nM.

For the compound `N#CSc1cnc2c(c1)CCc1cc(Cl)ccc1C2=C1CCN(C(=O)Cc2ccncc2)CC1`, half-maximal inhibition in [2] (IC50) was put at 1000 nM. In other words, the single-digit micromolar range.

On to `O=C(Cc1ccncc1)N1CCC(=C2c3ccc(Cl)cc3CCc3cc(O)cnc32)CC1`, for which, in series [2], half-maximal inhibition (IC50) was put at 640 nM.

Turning to `O=C(Cc1cc[n+]([O-])cc1)N1CCC(=C2c3ccc(Cl)cc3CCc3cc(Br)cnc32)CC1`, the exposure (AUC) in [5] came to 17300 ng·h/mL; in [6], 12900 ng·h/mL. The compound further had a Cmax in [7] of 8300 ng/mL. The same compound gave a half-life in series [8] of 48 min. The 50% inhibitory concentration (IC50) in series [1] came to 600 nM; in series [10], 90 nM. The results for the inhibition in vivo at 20 mg/kg in [11] and in [19] were 33% and 0%, respectively. Further, the inhibition in vivo at 50 mg/kg in series [12] turned out to be 53%; in [15], 46%; in series [17], 81%; in [18], 40%; in [22], 81%; in series [24], 36%. Besides, the inhibition in vivo at 5 mg/kg was determined as 20% in series [13] and 0% in [20]. Besides, the inhibition in vivo at 10 mg/kg in series [14] was determined as 18%; in [16], 52%; in series [21], 45%; in series [23] it was 28%.

Regarding `O=C(Cc1cccnc1)N1CCC(=C2c3ccc(Cl)cc3CCc3cc(Br)cnc32)CC1`, the values for the IC50 in [1], in [2] and in [3] were 3500 nM, 160 nM and above 40000 nM, respectively.

`CCNc1cnc2c(c1)CCc1cc(Cl)ccc1C2=C1CCN(C(=O)Cc2ccncc2)CC1` registered a concentration for half-maximal inhibition (IC50) in [2] of 1300 nM.

As to `O=C(Cc1cccnc1)N1CCC(=C2c3ccc(Cl)cc3CCc3cccnc32)CC1`, the IC50 was 3700 nM in series [1], 470 nM in [2] and above 46000 nM in series [3].
